Values joined by “and” are separate entries in the source; they are usually repeats but may differ in a detail not shown here. Equal entries are not always repeated. Active and inactive are the calls of the source.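 Rule for the calls: active = Chi band cutting by RecBCD reduced more than twofold versus the solvent-only control; inactive = reduction of twofold or less versus solvent-only control.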
Biological target: RecBCD enzyme subunit RecC (Escherichia coli (strain K12)) + RecBCD enzyme subunit RecB (Escherichia coli (strain K12)) (UniProt P07648+P08394)
Assay: RecBCD helicase and Chi cutting inhibitors, late-stage follow-up, counter-screen for AddAB inhibitor project, biochemical, radioactive gel readout, single concentration (AID 623937)
Conditions: purified RecBCD, 32P DNA gel autoradiography, at 50 µM
Procedure, shortened: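 assay system = purified E. coli RecBCD helicase-nuclease enzyme | input = RecBCD enzyme at 0.15 nM | medium = reaction mix containing 5 mM ATP | probe or stimulus = 0.1 nM labeled Chi+F linear DNA | times = enzyme reaction for 1 min at 37 °C | technique = Agarose gel of DNA products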

RecBCD enzyme subunit RecC (Escherichia coli (strain K12)) + RecBCD enzyme subunit RecB (Escherichia coli (strain K12)), sequence (P07648 whole entry, looked up): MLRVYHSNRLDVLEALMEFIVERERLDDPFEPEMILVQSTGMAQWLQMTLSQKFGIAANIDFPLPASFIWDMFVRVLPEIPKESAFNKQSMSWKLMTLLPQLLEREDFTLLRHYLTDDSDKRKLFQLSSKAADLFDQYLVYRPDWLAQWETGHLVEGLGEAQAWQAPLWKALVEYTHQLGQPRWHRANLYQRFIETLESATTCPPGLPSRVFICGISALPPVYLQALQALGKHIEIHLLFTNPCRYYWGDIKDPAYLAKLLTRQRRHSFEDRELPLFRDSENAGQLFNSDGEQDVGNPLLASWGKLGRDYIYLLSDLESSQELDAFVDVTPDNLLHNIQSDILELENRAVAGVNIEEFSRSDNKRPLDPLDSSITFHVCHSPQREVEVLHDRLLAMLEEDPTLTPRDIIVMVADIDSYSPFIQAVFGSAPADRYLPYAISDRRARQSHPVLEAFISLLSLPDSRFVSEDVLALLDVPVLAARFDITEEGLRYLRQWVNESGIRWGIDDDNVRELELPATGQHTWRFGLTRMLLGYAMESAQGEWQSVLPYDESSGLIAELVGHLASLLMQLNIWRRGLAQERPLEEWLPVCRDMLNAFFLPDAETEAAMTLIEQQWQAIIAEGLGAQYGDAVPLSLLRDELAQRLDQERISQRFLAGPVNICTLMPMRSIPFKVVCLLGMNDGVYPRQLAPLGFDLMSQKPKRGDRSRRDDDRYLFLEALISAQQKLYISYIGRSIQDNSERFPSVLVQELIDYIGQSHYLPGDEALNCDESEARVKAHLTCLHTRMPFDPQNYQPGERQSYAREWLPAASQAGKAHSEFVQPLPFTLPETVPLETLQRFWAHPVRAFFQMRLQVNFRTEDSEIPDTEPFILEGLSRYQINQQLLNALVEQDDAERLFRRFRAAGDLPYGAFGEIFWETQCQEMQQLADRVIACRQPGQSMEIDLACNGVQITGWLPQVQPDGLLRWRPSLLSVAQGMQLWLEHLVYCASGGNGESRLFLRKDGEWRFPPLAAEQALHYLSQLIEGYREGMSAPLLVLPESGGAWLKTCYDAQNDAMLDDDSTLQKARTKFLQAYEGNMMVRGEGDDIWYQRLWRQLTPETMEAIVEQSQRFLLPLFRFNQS
RecBCD enzyme subunit RecC (Escherichia coli (strain K12)) + RecBCD enzyme subunit RecB (Escherichia coli (strain K12)), sequence (P08394 whole entry, looked up): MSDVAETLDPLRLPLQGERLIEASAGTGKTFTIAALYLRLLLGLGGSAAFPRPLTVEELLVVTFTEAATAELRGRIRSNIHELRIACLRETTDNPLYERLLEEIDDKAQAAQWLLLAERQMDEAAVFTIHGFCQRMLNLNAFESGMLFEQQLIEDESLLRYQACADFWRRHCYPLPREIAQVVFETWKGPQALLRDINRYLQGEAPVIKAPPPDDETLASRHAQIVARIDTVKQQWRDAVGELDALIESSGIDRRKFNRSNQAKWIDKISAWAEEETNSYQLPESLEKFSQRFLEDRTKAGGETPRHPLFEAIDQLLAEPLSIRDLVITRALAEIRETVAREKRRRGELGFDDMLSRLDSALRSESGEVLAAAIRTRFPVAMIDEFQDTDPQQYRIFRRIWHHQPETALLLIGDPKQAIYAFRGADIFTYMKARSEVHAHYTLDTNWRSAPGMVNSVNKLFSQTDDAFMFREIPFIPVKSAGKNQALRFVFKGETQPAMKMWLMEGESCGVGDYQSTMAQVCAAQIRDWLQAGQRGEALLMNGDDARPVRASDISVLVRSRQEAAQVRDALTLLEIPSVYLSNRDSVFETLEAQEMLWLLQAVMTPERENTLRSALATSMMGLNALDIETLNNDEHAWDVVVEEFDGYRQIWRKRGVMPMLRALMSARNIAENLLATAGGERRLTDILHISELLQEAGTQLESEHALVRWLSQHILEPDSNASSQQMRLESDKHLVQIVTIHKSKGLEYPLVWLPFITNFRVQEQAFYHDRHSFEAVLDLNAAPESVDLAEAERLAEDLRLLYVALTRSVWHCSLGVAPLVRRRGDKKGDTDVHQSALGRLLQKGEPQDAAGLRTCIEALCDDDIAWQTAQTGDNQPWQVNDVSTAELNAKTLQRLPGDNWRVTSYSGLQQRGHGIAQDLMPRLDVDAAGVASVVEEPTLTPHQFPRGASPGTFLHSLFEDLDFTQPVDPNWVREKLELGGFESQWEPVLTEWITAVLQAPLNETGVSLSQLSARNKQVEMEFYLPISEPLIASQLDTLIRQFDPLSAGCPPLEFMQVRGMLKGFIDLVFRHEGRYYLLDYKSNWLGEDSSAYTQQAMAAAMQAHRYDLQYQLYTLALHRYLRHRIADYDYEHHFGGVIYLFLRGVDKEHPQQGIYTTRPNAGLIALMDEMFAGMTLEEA

fold reduction of Chi cutting	SMILES
< 2 (inactive)	CCn1cc(C(=O)O)c(=O)c2cnc(N3CCN(C(=S)NC(=O)c4cccnc4)CC3)nc21
< 2 (inactive)	CCn1cc(C(=O)O)c(=O)c2cnc(N3CCN(C(=S)NC(=O)c4ccco4)CC3)nc21
< 2 (inactive)	CCn1cc(C(=O)O)c(=O)c2cnc(N3CCN(C(=S)Nc4ccccc4F)CC3)nc21
> 2	CCn1cc(C(=O)O)c(=O)c2cnc(N3CCN(C(=O)Nc4ccccc4)CC3)nc21
< 2 (inactive)	CCn1cc(C(=O)O)c(=O)c2cnc(N3CCN(C(=S)Nc4ccccc4OC)CC3)nc21
> 2	CCn1cc(C(=O)O)c(=O)c2cnc(N3CCN(C(=S)NC(=O)c4cccc(C)c4)CC3)nc21
< 2 (inactive)	CCn1cc(C(=O)O)c(=O)c2cnc(N3CCN(C(=S)Nc4ccc(Cl)cc4)CC3)nc21
> 2	CCn1cc(C(=O)O)c(=O)c2cnc(N3CCN(C(=S)Nc4ccc(F)cc4)CC3)nc21
< 2 (inactive)	CCn1cc(C(=O)O)c(=O)c2cnc(N3CCN(C(=S)NC)CC3)nc21
> 2	CCn1cc(C(=O)O)c(=O)c2cnc(N3CCN(C(=S)Nc4ccccc4)CC3)nc21
> 2 and < 2 (inactive)	CCn1cc(C(=O)O)c(=O)c2cnc(N3CCN(C(=S)Nc4ccccc4C(F)(F)F)CC3)nc21
> 2	CCn1cc(C(=O)O)c(=O)c2cnc(N3CCN(C(=S)Nc4ccccc4Cl)CC3)nc21
< 2 (inactive)	CCn1cc(C(=O)O)c(=O)c2cnc(N3CCN(C(=S)Nc4ccc5c(c4)OCO5)CC3)nc21
< 2 (inactive)	CCn1cc(C(=O)O)c(=O)c2cnc(N3CCN(C(=S)Nc4cccc(C(F)(F)F)c4)CC3)nc21
< 2 (inactive)	CCn1cc(C(=O)O)c(=O)c2cnc(N3CCN(C(=S)NC(C)c4ccccc4)CC3)nc21 (stereo not drawn)
< 2 (inactive)	CCn1cc(C(=O)O)c(=O)c2cnc(N3CCN(C(=S)Nc4ccccc4C)CC3)nc21
> 2	CCn1cc(C(=O)O)c(=O)c2cnc(N3CCN(C(=S)Nc4ccc5c(c4)OCCO5)CC3)nc21
< 2 (inactive)	CCn1cc(C(=O)O)c(=O)c2cnc(N3CCN(C(=S)NC(=O)c4ccccc4Cl)CC3)nc21
< 2 (inactive)	CCn1cc(C(=O)O)c(=O)c2cnc(N3CCN(C(=S)NCc4ccccc4)CC3)nc21
< 2 (inactive)	C=CCNC(=S)N1CCN(c2ncc3c(=O)c(C(=O)O)cn(CC)c3n2)CC1

The remaining lines, values behind:

SMILES	fold reduction of Chi cutting
N#Cc1c(NC(=O)c2ccco2)sc2c1CCC2	< 2 (inactive)
N#Cc1c(NC(=O)c2ccccc2)sc2c1CCC2	< 2 (inactive)
Nc1c(NC(=O)c2ccc([N+](=O)[O-])o2)sc2c1CCCC2	> 2
N#Cc1c(NC(=O)c2ccc([N+](=O)[O-])o2)sc2c1CCCC2	< 2 (inactive)
CC1CCc2c(sc(NC(=O)c3ccc([N+](=O)[O-])o3)c2C#N)C1 (stereo not drawn)	< 2 (inactive)
Cc1ccc(C(=O)Nc2sc3c(c2C#N)CCCCC3)o1	< 2 (inactive)
N#Cc1c(NC(=O)C2CC=CCC2C(=O)O)sc2c1CCC2 (stereo not drawn)	< 2 (inactive)
N#Cc1c(NC(=O)c2ccc([N+](=O)[O-])o2)sc2c1CCC2	> 2
CC1CCc2c(sc(NC(=O)c3ccc([N+](=O)[O-])o3)c2N)C1 (stereo not drawn)	> 2
Cc1cccnc1NC(=O)c1ccc([N+](=O)[O-])o1	< 2 (inactive)
Cc1ccc(C(=O)Nc2sc3c(c2C#N)CCC3)o1	< 2 (inactive)
NC(=O)c1ccsc1NC(=O)COC(=O)c1ccc([N+](=O)[O-])o1	< 2 (inactive)
O=C(Nc1ncccn1)c1ccc([N+](=O)[O-])o1	> 2
CC1(C)Cc2c(sc(NC(=O)c3ccco3)c2C#N)CO1	< 2 (inactive)
CCn1cc(C(=O)O)c(=O)c2cnc(N3CCN(C(=S)NC4CC5CCC4C5)CC3)nc21 (stereo not drawn)	> 2
CC(=O)Nc1ccc2nc(NC(=O)c3ccc([N+](=O)[O-])o3)sc2c1	< 2 (inactive)
C=CCn1c(Sc2ncc([N+](=O)[O-])s2)n[nH]c1=O	< 2 (inactive)
N#Cc1c(NC(=O)c2cccc(F)c2)sc2c1CCCC2	> 2
Cc1sc(NC(=O)c2ccc(Br)o2)c(C#N)c1C	< 2 (inactive)
CCn1cc(C(=O)O)c(=O)c2cnc(N3CCNCC3)nc21	< 2 (inactive)
Cc1ccc2nc(/C(C#N)=C\c3ccc([N+](=O)[O-])o3)[nH]c2c1	> 2
O=C(Nc1ccc(N2CCOCC2)cc1)c1ccc([N+](=O)[O-])o1	< 2 (inactive)
O=C(Nc1cccc(NC(=O)c2ccccc2Cl)c1)c1ccc([N+](=O)[O-])o1	> 2
N#Cc1c(NC(=O)c2cnccn2)sc2c1CCCC2	< 2 (inactive)
O=C(OCC(=O)c1cccs1)c1ccc([N+](=O)[O-])o1	< 2 (inactive)
O=C(NCc1cccnc1)c1ccc([N+](=O)[O-])o1	< 2 (inactive)
N#Cc1c(NC(=O)c2ccc(-c3ccccc3[N+](=O)[O-])o2)sc2c1CCCC2	< 2 (inactive)
N#Cc1c(NC(=O)c2ccccc2C(=O)O)sc2c1CCCC2	> 2

Reference: PubChem BioAssay AID623937 (The Scripps Research Institute Molecular Screening Center, 2012)
